SMILES strings stand for the structures.

Holding throughout (format): functional
The test system of test [1] is Radical scavenging activity. Kind of test: Antioxidant activity of the compound assessed as DPPH radical scavenging activity at 0.5 mM after 2 hrs. An outline of the steps:
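DPPH radical mixed with nitrone and held 2 h at room temperature in the dark. DPPH absorbance read at 517 nm. RSA% = 100 × (A0 − Ai)/A0, with A0 and Ai the absorbance without and with nitrone. Quadruplicate wells, at least three independent runs; mean ± SEM.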
For orientation: DPPH is a stable violet radical that fades when it is reduced.

Test [2] in a line: Antioxidant activity assessed as trolox equivalents of peroxyl radical scavenging activity by ORAC assay. In a few lines:
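Fluorescein (70 nM) with 2,2'-azobis(2-methylpropionamidine) dihydrochloride (12 mM) and antioxidant in 75 mM phosphate buffer pH 7.4 at 37 °C. Fluorescence recorded every minute for 98 min. Net AUC taken against the blank and plotted against concentration; slope divided by the slope of the Trolox curve from the same assay. Duplicate wells, at least three independent assays.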

The nature of test [3]: Antioxidant activity assessed as hydroxyl radical scavenging activity at 50 uM after 2 hrs by benzoic acid method. In a few lines: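 Hydroxyl radical from a Fenton reaction (Fe2+ plus H2O2 10 mmol) hydroxylates benzoate to fluorescent hydroxybenzoates. Incubation 2 h at 37 °C with or without nitrone; fluorescence read at excitation 305 nm, emission 407 nm. RSA% relative to no-nitrone control. Quadruplicate wells, at least three independent runs; mean ± SEM.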

The subject of test [4] is SH-SY5Y. As to the kind of experiment: Neuroprotective activity against rotenone/oligomycin-A-induced death in human SH-SY5Y cells assessed as increase of cell viability at 1 uM after 2 hrs by MTT assay. In a few lines:
(§1)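 Human SH-SY5Y neuroblastoma cells, low passage (<13), grown in 1:1 Ham's F-12/EMEM with 10% heat-inactivated FBS. Seeded at 1×10⁵ cells/well and treated before confluence in EMEM with 1% FBS. Insult was 30 µM rotenone plus 10 µM oligomycin-A for 24 h. Viability read by MTT (2 h, 37 °C, dark), then lysis and absorbance at 540 nm.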
A general note: Formazan colour is commonly taken as a measure of viable cells.

Test [5] relates to Mus musculus. Kind of test: Neuroprotective activity in NMRI mouse assessed as protection against t-BHP-induced lethality at 150 mg/kg, ip after 30 mins relative to control. The conditions noted are these: route intraperitoneal.
Test [6] deals with SH-SY5Y. Kind of test: Neuroprotective activity against rotenone/oligomycin-A-induced death in human SH-SY5Y cells assessed as protective effect at 1 uM after 2 hrs by MTT assay. In a few lines: as §1
For test [7], the system named is SH-SY5Y. Kind of test: Neuroprotective activity against rotenone/oligomycin-A-induced death in human SH-SY5Y cells assessed as increase of cell viability at 1 mM after 2 hrs by MTT assay. An outline of the steps:
as §1

In test [8] the test system is SH-SY5Y. Kind of test: Neuroprotective activity against rotenone/oligomycin-A-induced death in human SH-SY5Y cells assessed as protective effect at 1 mM after 2 hrs by MTT assay. An outline of the steps:
as §1

Test [9] deals with Radical scavenging activity. As to the kind of experiment: Antioxidant activity of the compound assessed as DPPH radical scavenging activity at 15 mM after 2 hrs. An outline of the steps:
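DPPH radical added to test compound; mixture kept 2 h at room temperature in the dark, then absorbance read at 517 nm. RSA% = 100×(A0−Ai)/A0, where A0 and Ai are DPPH absorbance without and with compound. Quadruplicate wells, at least three independent runs; mean ± SEM.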

Test [10] concerns SH-SY5Y. Kind of test: Neuroprotective activity against rotenone/oligomycin-A-induced death in human SH-SY5Y cells assessed as increase of cell viability at 10 nM after 2 hrs by MTT assay. An outline of the steps: as §1
In test [11] the test system is SH-SY5Y. As to the kind of experiment: Neuroprotective activity against rotenone/oligomycin-A-induced death in human SH-SY5Y cells assessed as protective effect at 10 nM after 2 hrs by MTT assay. An outline of the steps:
as §1

For the compound `COc1cc(Br)c(/C=[N+](\[O-])Cc2ccccc2)cc1O`, the Activity in test [1] turned out to be 25.9%; in test [3], 94.6%; in test [4] it was 64.2%; in test [5], 111%; in [6] it was 8.7%. Moreover, the Activity (Trolox equivalents) in test [2] came to 7.36.

In the case of `CC(C)(C)/[N+]([O-])=C/c1cccnc1Cl`, the Activity in test [1] came to 1.6%; in [3], 94.9%; in [4], 61.4%; in test [5], 74%; in [6] it was 0%. The Activity (Trolox equivalents) in test [2] was 0.01.

On to `COc1cc(/C=[N+](\[O-])Cc2ccccc2)ccc1O`, for which the Activity in [1] was determined as 88.2%; in test [3] it was 96.9%; in [4] it was 63.9%; in [6], 16.9%. Besides, the Activity (Trolox equivalents) in test [2] was 2.93.

As for `COc1cc(Br)c(/C=[N+](\[O-])C(C)(C)C)cc1OC`, the Activity stood at 0.8% in [1]; 96.3% in test [3]; 63.1% in [4]; 70% in test [5]; 0% in test [6]. The Activity (Trolox equivalents) in test [2] was 0.03.

For the compound `COc1cc(/C=[N+](\[O-])Cc2ccccc2)c(Br)cc1O`, the Activity in [1] stood at 40.7%; in test [3] it was 95.7%; in test [4], 62.8%; in test [6], 13.4%. Besides, the Activity (Trolox equivalents) in test [2] was found to be 6.4.

On to `[O-]/[N+](=C\c1ccccc1)Cc1ccccc1`, for which the Activity in [1] is 0.6%; in test [3] it was 95.7%; in [4] it was 70.8%; in test [5], 111%; in test [6], 18.4%. In addition, the Activity (Trolox equivalents) in test [2] worked out at 0.01.

For `CC(C)(C)/[N+]([O-])=C/c1cccnc1Br`, the Activity in test [1] is 3.9%; in test [3], 95.1%; in test [4], 60.1%; in [5], 76%; in [6] it was 24%. For the same compound, the Activity (Trolox equivalents) in test [2] was 0.01.

As to `COc1cc(/C=[N+](/C)[O-])ccc1O`, the Activity came to 87.6% in test [1] and 96.5% in test [3]. The Activity (Trolox equivalents) in test [2] is 3.35.

As for `COc1cc(Br)c(/C=[N+](\[O-])Cc2ccccc2)cc1OC`, the Activity in [1] stood at 0.2%; in test [3], 95.1%; in test [4], 65.3%; in [5] it was 116%; in [6] it was 3%. Further, in [2], the Activity (Trolox equivalents) turned out to be 0.03.

As to `COc1cc(Br)c(/C=[N+](\[O-])C(C)(C)C)cc1O`, the Activity in test [1] was 31.1%; in [3], 96.3%; in test [4], 65%; in test [5], 87%; in test [6] it was 11%. In test [2], the Activity (Trolox equivalents) was found to be 5.58.

Turning to `COc1ccc2c(c1)cc(/C=[N+](\[O-])C(C)(C)C)n2C`, the Activity is 4.8% in [1], 62.8% in [4], 50% in test [5] and 4.4% in test [6]. In addition, the Activity (Trolox equivalents) in test [2] came out at 7.98.

As to `Cc1c(C)c2c(c(C)c1O)CCC(C)(C(=O)O)O2` (stereo not drawn), the Activity (Trolox equivalents) in test [2] stood at 1. In test [3], the Activity stood at 94.3%.

Consider `CC(C)(C)/[N+]([O-])=C/c1c[nH]c2ccccc12`, for which the Activity was determined as 1.2% in [1], 64.1% in test [4], 60% in [5] and 8% in test [6]. For the same compound, in [2], the Activity (Trolox equivalents) came out at 3.69.

In the case of `CC(=O)N[C@@H](CS)C(=O)O` [ACETYLCYSTEINE], the values for the Activity in test [7] and in test [8] were 63.1% and 25%, respectively.

Turning to `O=c1c(O)c(-c2ccc(O)c(O)c2)oc2cc(O)cc(O)c12`, the Activity in test [9] turned out to be 94.2%; in [3] it was 96.6%. Besides, the Activity (Trolox equivalents) in test [2] stood at 10.5.

For the compound `CC(C)(C)/[N+]([O-])=C/c1ccccc1`, the Activity in test [1] is 1.4%; in [3] it was 94.9%; in [4], 69.6%; in test [5] it was 73%; in [6] it was 18.6%. The Activity (Trolox equivalents) in test [2] worked out at 0.

`COc1cc(/C=C/C(=O)CC(=O)/C=C/c2ccc(O)c(OC)c2)ccc1O` [CURCUMIN]: the Activity in test [9] was 35%; in test [3] it was 96.8%; in test [5] it was 106%.

As for `COc1ccc2[nH]cc(CCNC(C)=O)c2c1` [MELATONIN], the Activity in test [10] was determined as 59%; in [11] it was 17%.

Regarding `C/[N+]([O-])=C/c1ccccc1`, the Activity in test [1] was found to be 0.8%; in test [3], 95.3%; in [4], 64.7%; in [6] it was 18.7%. Further, the Activity (Trolox equivalents) in test [2] came out at 0.
